According to ChEMBL document CHEMBL3616457, “Synthesis and biological evaluation of new symmetric curcumin derivatives” (Bioorg Med Chem Lett, 2015):
Values after ≈ are worked out from the molar mass of the structure shown. Active and inactive are the calls of the source. No cut-off for these calls is given here.

Key:
A549 = assay: Cytotoxicity against human A549 cells at 1 to 500 ug/ml incubated for 24 hrs by MTT assay; assay type: functional, cell-based
Procedure, shortened: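 A549 lung cancer cells grown in MEM with 10% FBS, penicillin and streptomycin, at 37 °C under 5% CO2. Compounds made up at 2 mg/mL in DMSO, filter-sterilized, diluted in medium to 1, 10, 50, 100 and 500 μg/mL. Exposure 24 h, 0.1% DMSO control. MTT (5 mg/mL stock) added for 4 h, formazan dissolved in DMSO, read at 545 nm. Triplicate.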

[1] = Antioxidant activity assessed as DPPH radical scavenging activity; assay type: physicochemical
Procedure, shortened: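 DPPH stock 0.1 mmol in DMSO. 1 mL sample diluted with 2 mL DMSO, mixed with 2 mL DPPH stock, absorbance at 517 nm. Tested at 10–50 μg/mL. % inhibition = [(blank−test)/blank]×100, IC50 derived from the concentration series. Run twice.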

[2] = Antioxidant activity assessed as H2O2 scavenging activity; assay type: physicochemical
Procedure, shortened: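 H2O2 prepared at 2.0 mM in 0.2 M phosphate buffer pH 7.4. Compounds at 10–50 μg/mL added to 0.6 mL of this solution and made up to 4 mL with buffer. H2O2 absorbance read at 230 nm against a buffer blank. % inhibition = [(blank−test)/blank]×100, IC50 derived from the concentration series.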

[3] = Anti-inflammatory activity assessed as inhibition of bovine serum albumin denaturation at 10 to 500 ug/ml incubated for 15 mins at 37 degC; assay type: functional
Procedure, shortened: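 Compounds dissolved in minimal DMF, diluted in 0.2 M phosphate buffer pH 7.4 (final DMF <2.5%). 4 mL test solution mixed with 1 mL of 1 mM albumin and held 15 min at 37 °C, then heated 15 min at 70 °C to denature. After cooling, turbidity read at 660 nm. % inhibition calculated against a no-drug control.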

Row | IC50 [1] [mg/L] | IC50 [2] [mg/L] | SMILES | Activity (A549) | inhibition [3]
1 | 23.77 (≈ 37.5 µM) | 63.7 (≈ 100 µM) | COc1cc(/C=C/C(=O)/C=C(O)/C=C/c2ccc(OCC(=O)Nc3ccccc3)c(OC)c2)ccc1OCC(=O)Nc1ccccc1 | Active | Active
2 | 12.05 (≈ 18.2 µM) | 63.21 (≈ 95.4 µM) | COc1cc(/C=C/C(=O)/C=C(O)/C=C/c2ccc(OCC(=O)N(C)c3ccccc3)c(OC)c2)ccc1OCC(=O)N(C)c1ccccc1 | Active | Active
3 | 32.74 (≈ 186 µM) | 67.54 (≈ 383 µM) | O=C1O[C@H]([C@@H](O)CO)C(O)=C1O [ASCORBIC ACID] |  | 
4 | 12.65 (≈ 17.2 µM) | 41.4 (≈ 56.3 µM) | COc1cc(/C=C/C(=O)/C=C(O)/C=C/c2ccc(OCC(=O)Nc3cccc4ccccc34)c(OC)c2)ccc1OCC(=O)Nc1cccc2ccccc12 | Active | 
5 | 16 (≈ 24.7 µM) | 26.14 (≈ 40.4 µM) | COc1cc(/C=C/C(=O)/C=C(O)/C=C/c2ccc(OCC(=O)NC3CCCCC3)c(OC)c2)ccc1OCC(=O)NC1CCCCC1 | Active | Active
6 | 24.26 (≈ 36.2 µM) | 70.51 (≈ 105 µM) | COc1cc(/C=C/C(=O)/C=C(O)/C=C/c2ccc(OCC(=O)Nc3ccc(F)cc3)c(OC)c2)ccc1OCC(=O)Nc1ccc(F)cc1 | Active | Active
7 | 12.92 (≈ 18.4 µM) | 65.4 (≈ 93 µM) | COc1cc(/C=C/C(=O)/C=C(O)/C=C/c2ccc(OCC(=O)Nc3ccc(Cl)cc3)c(OC)c2)ccc1OCC(=O)Nc1ccc(Cl)cc1 | Active | 
8 | 19.68 (≈ 33.1 µM) | 68.16 (≈ 115 µM) | CCN(CC)C(=O)COc1ccc(/C=C/C(=O)/C=C(O)/C=C/c2ccc(OCC(=O)N(CC)CC)c(OC)c2)cc1OC | Active | Active
9 | 14.83 (≈ 40.3 µM) | 34.71 (≈ 94.2 µM) | COc1cc(/C=C/C(=O)CC(=O)/C=C/c2ccc(O)c(OC)c2)ccc1O [CURCUMIN] | Active | Active
10 | 22.85 (≈ 34.5 µM) | 61.98 (≈ 93.5 µM) | COc1cc(/C=C/C(=O)/C=C(O)/C=C/c2ccc(OCC(=O)Nc3ccc(C)cc3)c(OC)c2)ccc1OCC(=O)Nc1ccc(C)cc1 | Active | Active
11 |  |  | O=C(O)Cc1ccccc1Nc1c(Cl)cccc1Cl |  | Active
